Screens from PubChem.
T cruzi repl – blocks replication of Trypanosoma cruzi; T. cruzi beta-gal in NIH3T3, luminescence, 90 h; inhibition, % (test concentration not listed); hit rate 1.4% among 300,000; AID 1885;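 active means mean inhibition across valid replicates above about 55%, limit read from the data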;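 further: signal also drops with host cell toxicity which is not excluded here; 0% = plate median of DMSO wells and 100% = zero luminescence signal; higher percent means less beta-gal luminescence so fewer parasites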
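System: Mouse NIH/3T3 fibroblasts infected with β-gal-expressing T. cruzi Tulahuen C4 | Quantity: NIH/3T3 cells, 5,000 per well | Reagent: 5000 reporter trypomastigotes per well | Dosing: Compound pinned at 50 nL/well, DMSO | Schedule: 3 h host attachment, then at least 90 h co-culture | Detection: GalScreen luminescence, 60 min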
UPR XBP1 act – activators of adaptive arm of unfolded protein response (XBP1) | CHO-XBP1 luciferase reporter, IRE1-XBP1 UPR activation, luminescence; percent of tunicamycin response, DMSO as zero | activation, % at 20 µM | hit rate 0.33% among 330,000;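 active means versus positive control, 20 µM dose yields 30% or more activation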;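 further: 100% = tunicamycin at 10 µg/mL and 0% = DMSO only wells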
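Material: CHO cell line with stable XBP1 luciferase reporter; schedule: 16-18 h cell attachment at 37 °C, then 6 h compound exposure; signal: glow luminescence from Steady-Glo reagent; medium: serum-containing F12 medium, 10% FBS; benchmarks: tunicamycin 10 µg/mL and vehicle-only wells; read-out: percent activation relative to tunicamycin reference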
UPR CHOP act – activators of apoptotic arm of unfolded protein response (CHOP). CHO-CHOP luciferase reporter, UPR activation, luminescence; percent of tunicamycin response over DMSO baseline. activation, % at 10 µM. hit rate 0.34% among 330,000. AID 449763;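 active means at 10 µM dose, activation of 40% or more, normalized to positive control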;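 further: 100% = tunicamycin at 10 µg/mL and 0% = DMSO alone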
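Test system: CHO-CHOP cells, stable luciferase reporter of PERK-eIF2a-CHOP signalling | Quantity: 500 CHO-CHOP cells per well | Buffer or medium: F12 plus 10% serum | Compound dosing: 10 µM single point, 0.5% DMSO | Schedule: 6 h compound treatment, 37 °C | Signal: Luciferase luminescence | Control set: Tunicamycin high control, DMSO low control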
Beta cell apopt – beta cell apoptosis inhibition; INS-1E cytokine-induced death, ATP luminescence, 48 h; percent of positive-control rescue, neutral wells zero; protection from apoptosis, % (concentration not given with the values); hit rate 0.8% among 300,000; AID 435005;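 active means Every replicate reaches about 75%, or at least half do and their mean reaches it too, limit read from the data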;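 further: 0% = cytokine-treated negative control wells and 100% = positive control rescue; higher means more ATP so stronger rescue from cytokine killing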
Mdm2 MdmX PPI – disrupts the human Mdm2-MdmX interaction. O15151+Q00987. inhibition, % at 8 µM. SaOS-2 split-luciferase Mdm2/MdmX complementation, luminescence. AID 485346. hit rate 3% among 330,000;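 active means inhibition of at least 50% at 8 µM in the primary screen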
CSC inhib – cancer stem cell inhibition; cancer stem cell-like cells viability, luminescence; inhibition, % at 7.5 µM; hit rate 1.1% among 300,000; in the data active means inhibition above about 75%; tested in HMLE shEcad cells
An asterisk follows results filed as active; nt = no result shown. In the library only some 5% were active in any assay of this set; here they are far more common.

SMILES	T cruzi repl	UPR XBP1 act	UPR CHOP act	Beta cell apopt	Mdm2 MdmX PPI	CSC inhib
O=C([O-])c1ccc(-[n+]2c(-c3ccccc3)cc(-c3ccccc3)cc2-c2ccccc2)cc1	30.9	-0.3	0.1	11.7	2.5	-9.4
Brc1ccc(Oc2ccc(Br)cc2Br)c(Br)c1	nt	-0.8	3.6	6.2	11.0	29.2
Oc1ccccc1/C=N/NP(=S)(c1ccccc1)c1ccccc1	10.2	2.9	3.1	6.3	-31.6	96.5*
CC(Cc1ccccc1)N1C(=O)c2ccccc2C1=O (centres undefined)	-4.7	5.6	1.1	0.4	7.8	-5.6
CN1CCN(c2ccc([N+](=O)[O-])c(NCc3ccco3)c2)CC1	46.0	-0.9	0.1	3.0	6.3	93.0*
CN(C)CC#CCC(O)(c1ccccc1)C1CCCC1 (centres undefined)	66.9*	0.7	-0.6	-4.2	23.9	1.1
COc1ccc(N2C(=O)NC(=O)/C(=C\c3ccc([N+](=O)[O-])s3)C2=O)cc1	60.1*	-3.2	1.3	0.9	12.3	6.3
Fc1ccc(Cn2nnnc2C(c2ccc(Cl)cc2)N2CC=C(c3ccc(F)cc3)CC2)cc1 (centres undefined)	69.0*	1.9	-1.7	-0.7	-7.4	9.2
Cc1nn(Cc2ccccc2)c(Cl)c1C(=O)OCC(=O)N1CCCC1	1.8	4.1	1.5	-8.4	20.0	-13.5
OC(CNCCc1c[nH]c2ccccc12)c1ccccc1 (centres undefined)	-2.1	-0.7	1.4	-6.0	12.4	-5.7
CCCCCCOc1ccc(CN2CCN(CC)CC2)cc1	65.0*	-3.5	1.2	6.9	25.4	72.9
Cc1ccc(C(c2nnnn2Cc2ccccc2)N2CC=C(c3ccc(F)cc3)CC2)cc1 (centres undefined)	65.5*	1.6	0.0	20.5	-0.9	24.0
CCN1CCN(Cc2ccc(OC(F)(F)F)cc2)CC1	40.8	-0.6	0.2	-1.8	1.4	3.5
CN1CCN(c2ccc([N+](=O)[O-])c(N3CCCCC3)c2)CC1	79.5*	-0.3	0.7	-5.1	9.1	36.4
COC(=O)C1=C(c2ccc(Cl)c(C(F)(F)F)c2)C[C@@H]2CC[C@H]1N2C(=O)N1CCC(C)CC1	nt	0.3	2.4	-5.8	12.6	52.6
Cc1ccc(-n2c(O)c(/C=C/C=Nc3ccccc3)c(=O)[nH]c2=O)cc1	-20.1	-2.4	1.1	nt	-37.6	nt
CCCCCCC(Cl)(Cn1ccnc1)c1ccccc1 (centres undefined)	41.4	-3.2	-0.4	-0.6	9.1	3.6
Cc1nn(Cc2ccccc2Cl)c(Cl)c1C(=O)O	-5.2	-2.5	0.3	-2.6	-23.2	-0.1
O=C(Nc1nc(-c2ccccc2)c(-c2ccccc2)s1)c1ccc(S(=O)(=O)N(CCCl)CCCl)cc1	56.2*	-0.1	3.8	6.2	25.7	10.3
COc1ccc(NS(=O)(=O)c2ccc(OCC(=O)N3CCN(C)CC3)cc2)cc1Cl	57.7*	-4.5	-0.7	-4.1	18.2	3.3
CCCCn1c(O)c(C(C)=NCCc2ccccc2)c(=O)[nH]c1=O	0.7	4.2	-3.0	6.5	2.9	-2.7
O=[N+]([O-])c1ccc(-[n+]2c(-c3ccccc3)cc(-c3ccccc3)cc2-c2ccccc2)cc1	56.7*	-3.5	0.7	nt	15.0	0.2
COC(=O)C1=C(c2ccc(OC)c(OC)c2)C[C@@H]2CC[C@H]1N2C(=O)NCC1CC1	nt	-0.5	1.7	0.7	11.8	-23.1
CCOC(=O)c1cc(CC)sc1/N=C/c1c(O)[nH]c(=S)[nH]c1=O	-6.8	-1.6	3.0	-0.9	-17.7	1.1
CN1CCN(C(=O)COc2ccc(S(=O)(=O)N(C)Cc3ccccc3)cc2)CC1	60.6*	-3.5	1.1	0.0	4.3	3.6
SMILES	T cruzi repl	UPR XBP1 act	UPR CHOP act	Beta cell apopt	Mdm2 MdmX PPI	CSC inhib
CC(OC(=O)c1cn(C)c2ccccc12)C(=O)N1CCCC1 (centres undefined)	nt	-3.9	-1.9	-4.9	16.4	-0.8
CCOC(=O)c1c(NC(=O)c2c(N)n(CCCOC)c3nc4ccccc4nc23)sc2c1CCCC2	64.0*	-2.6	1.3	1.8	48.6	3.0
C/C=C(\C)C(=O)N[C@@H](c1ccccc1)[C@@H](O)C(=O)O[C@H]1C[C@@]2(O)[C@@H](OC(=O)c3ccccc3)C3[C@](C)(C(=O)[C@H](OC(C)=O)C(=C1C)C2(C)C)[C@@H](O)C[C@H]1OC[C@@]31OC(C)=O (some centres undefined)	52.0	1.7	0.4	13.4	34.5	39.7
O=C(Nc1ccc2ccccc2c1)N1C[C@H]2C[C@@H](C1)c1cccc(=O)n1C2	30.6	-1.8	0.5	3.0	-15.9	-6.5
Clc1ccc(COC(Cn2ccnc2)c2ccc(Cl)cc2Cl)c(Cl)c1 (centres undefined)	50.8	2.3	0.0	10.6	12.6	102.3*
O=c1[nH]c(=O)n(CCc2ccccc2)c(O)c1C=NCCN1CCNCC1	15.2	0.9	-0.9	-1.9	-2.4	3.9
O=C(c1c[nH]cc1-c1ccccc1)c1cccc2ccccc12	57.9*	-4.8	0.9	-1.3	39.6	17.2
CCOc1ccc(-c2cc(C)[n+](CCO)c(-c3ccc(OCC)cc3)c2)cc1	72.3*	-1.5	0.9	36.5	20.8	nt
Oc1c(Br)cc(Br)cc1Oc1ccc(Br)cc1Br	-9.5	nt	nt	9.4	nt	107.8*
CC(=O)NC(Cc1ccc(N(CCCl)CCCl)cc1)C(=O)NCC(=O)NCC(=O)O (centres undefined)	-15.3	-2.2	-0.4	9.5	11.9	-7.9
Cc1ccc(N/N=C/c2c(O)n(-c3ccccc3)c(=O)[nH]c2=O)cc1	25.6	1.0	3.2	-13.9	-22.9	96.4*
Fc1ccc(C2=CCN(C(c3ccc(Cl)cc3)c3nnnn3Cc3ccccc3)CC2)cc1 (centres undefined)	37.6	-1.1	-1.7	-0.7	21.4	2.4
C[C@H]1CCCC(=O)CCC/C=C/c2cc(O)cc(O)c2C(=O)O1	5.1	-5.6	-0.6	-9.8	21.8	12.3
COc1cccc(NP(=O)(Oc2ccc(Cl)cc2)Oc2ccc(Cl)cc2)c1	30.4	-2.4	0.3	-1.6	48.8	77.2*
Cc1cccc(CSc2nc3c(cc2C#N)CN(C)CC3)c1	58.6*	2.2	-1.0	-1.0	17.4	37.1
C#C[C@]1(O)[C@H](O)CC2C3CC[C@H]4C[C@@H](O)CC[C@]4(C)C3CC[C@@]21C (some centres undefined)	nt	0.1	2.2	-2.7	16.2	-2.6
Clc1cccc(C2NCc3ccccc3-n3cccc32)c1 (centres undefined)	-6.5	0.8	0.1	-2.7	0.6	16.7
COc1ccc(CCNCc2ccc(SC)cc2)cc1	60.5*	-4.9	-0.2	-2.6	11.3	10.4
CCCCCCC[n+]1ccc(-c2cc[n+](CCCCCCC)cc2)cc1	-36.9	-1.1	1.5	102.5*	0.6	0.4
